# Measured values published in ChEMBL document CHEMBL4513216, “Probing the Open Global Health Chemical Diversity Library for Multistage-Active Starting Points for Next-Generation Antimalarials” (ACS Infect Dis, 2020).
# Test: Toxicity liver stage against HepG2, at 10uM
# Type: cell-based
# Parameters: test concentration 10 uM, cell line HepG2-A16-CD81EGFP
# Settings: human, HepG2-A16-CD81EGFP cells; read-out: INHIBITION
# How it was run: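 Uninfected HepG2-A16-CD81EGFP cells, 3 × 10^3 per well, 1536-well, plated on prespotted compound at 10 μM final, parasite-free screening media added to match infected plates; puromycin 10 μM positive, DMSO 0.5% negative; run in parallel with 48 h PbLuc assay at 37 °C, 5% CO2; viability by CellTiter-Glo luminescence, normalized to controls.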
row,Compound,cytotoxicity at 10 µM [%]
1,O=C(NCC1CCCO1)c1cc(-c2ccncc2)c2cnccc2n1 (stereo unspecified),1.05
2,COCc1nc(N(C)C)ncc1C(=O)Nc1ccc(Cl)cc1,0.474
3,Cc1cnn(CC(C)NCc2nc(-c3ccsc3)oc2C)c1 (stereo unspecified),-2.6
4,Cn1cc(NC(=O)c2cccc(Cl)c2)c(=O)n(C)c1=O,-1.86
5,O=C(CCn1cnnn1)N1CCCC(CO)(CCc2ccccc2)C1 (stereo unspecified),5.26
6,O=C(c1cccc(O)c1)N1CCC2(CCN2c2ncccn2)C1 (stereo unspecified),-139
7,O=C(Nc1nncs1)N1CCCN(C2CCCCC2)CC1,1.48
8,O=S(=O)(NCC(O)c1ccc(C(F)(F)F)cc1)C1CC1 (stereo unspecified),-6.9
9,Cc1ccc2[nH]c(CN(C)Cc3ccccc3C(=O)O)nc2c1,7.01
10,COC1CCN(c2ccc(F)cc2CN(C)S(C)(=O)=O)CC1,-12.5
11,Cc1ccnc(NC(=O)c2[nH]nc(C(C)C)c2Br)c1,12.9
12,O=C(c1ccn(-c2ccc(F)cc2)n1)N(CCO)Cc1cccnc1,17.5
13,Fc1ccc(C(NCc2nnc(-c3ccco3)o2)C2CCC2)cc1 (stereo unspecified),-36.3
14,Cc1ccc(CNC(=O)c2c[nH]nc2NC(=O)C2COCCO2)cc1 (stereo unspecified),-9.95
15,Cc1nc(NC(=O)C2(C)CN(C)CCO2)sc1C (stereo unspecified),2.44
16,Cc1ccccc1CS(=O)(=O)Cc1nc(C2CC2)no1,4.49
17,O=C(CCn1cnc2cc(F)c(F)cc21)N1CCN(C2CC2)CC1,-1.54
18,CN1CCS(=O)(=O)[C@@H]2CCN(C(=O)CC(C)(C)C)CC[C@@H]21,1.2
19,O=C(CSc1ccc(F)cc1F)NS(=O)(=O)c1ccc2c(c1)OCCO2,-10.7
20,CCC(C)N(Cc1cccnc1)Cc1ccccc1Cn1cccn1 (stereo unspecified),-43
21,Cc1ccccc1C(=O)NC[C@@H]1CCN(C(=O)c2cccn2C)C[C@H]1O,-45.3
22,CC(=O)N1CCC2(CC1)C(=O)N(C)c1c(F)cccc12,-11.2
23,CCN(CC)c1ccc(C(=O)NCC2(C(N)=O)CCOCC2)cn1,2.99

row,Compound,cytotoxicity at 10 µM [%]
1,N#Cc1cccnc1NCc1cccnc1N1CCC(C(N)=O)CC1,-0.179
2,CCc1nc(C2CCCN(C(=O)c3ccc(Cl)cc3)C2)no1 (stereo unspecified),5.71
3,Cc1cc(NC(=O)CCCn2ccnc2C)nc(C(C)C)n1,-5.73
4,O=C(c1ccsc1)N1CCc2c(COCC3CC3)cncc2C1,1.65
5,CN1C(=O)CC(c2cnn(C)c2)C12CCN(CC1CCOCC1)CC2 (stereo unspecified),-3.19
6,Cc1c(Cl)c(C(=O)N2CC[C@H](N3CCOCC3)[C@H](CCCO)C2)nn1C,-148
7,O=S(=O)(Nc1ncccc1F)c1cc(Cl)cc2c1OCC2,1.6
8,COc1ccccc1OC1(C(=O)O)CCN(c2cc(C)nc(C)c2)CC1,2.65
9,Cc1noc(CNC(=O)C(C)(C)NC(=O)OC(C)(C)C)n1,13.9
10,Cc1cnc(Cn2cc(-c3cccc(C(C)N(C)C)c3)nn2)cn1 (stereo unspecified),-0.807
11,O=C(CN1CCCC1CC(=O)c1ccccc1)NCc1ccccn1 (stereo unspecified),1.39
12,CCNC(=O)c1ncn2c1CN(C)S(=O)(=O)c1ccccc1-2,-10.1
13,c1ccc(-c2cnc(CN(Cc3cccnc3)CC3CCCO3)o2)cc1 (stereo unspecified),17.5
14,O=C(CCc1cc(O)no1)N1CCCC(OCc2cccnc2)C1 (stereo unspecified),-12.7
15,Cc1cc(CN2CCN3C[C@H](c4ccccc4)[C@@H](CO)[C@H]3C2)on1,7.66
16,COCCOCCSc1nnc(Cc2ccccc2F)o1,14.5
17,Cc1ccc2nc3n(c2c1)[C@@H](CNCc1nccs1)COC3,-4.31
18,CC(=O)Nc1cccc2c1ccn2CC(=O)NC(C)C,-7.79
19,Cc1cc(C)c(S(=O)(=O)Nc2c(C)nc(N(C)C)nc2C)cc1C,6.63
20,COc1ccc2[nH]nc(CN3CCC(C(C)N(C)C)CC3)c2c1 (stereo unspecified),-1.45
21,O=C(CN1CCCCC1Cn1cccn1)NC1CCN(C2CC2)CC1 (stereo unspecified),-4.43
22,CC(=O)NCCc1ccc(C(=O)N2CCCC2c2cnn(C)c2)cc1 (stereo unspecified),-4.74
23,CCCS(=O)(=O)CC(=O)NC(C)c1cccc(-n2cccn2)c1 (stereo unspecified),6

row,Compound,cytotoxicity at 10 µM [%]
1,COc1c(C)cnc(CN(C)C(=O)c2cccc(NC(N)=O)c2)c1C,-8.94
2,Cc1cnc(C2(C)CCN(Cc3cscn3)CC2)s1,-22.5
3,COc1ccc(CCNC(=O)c2ccc(=O)n(C)c2)c(Cl)c1,-10.3
4,O=C(c1cccnc1)N1CCN(CC2CC2)c2ncccc2C1,2
5,Cc1ccc(C#N)c(N2CCC3(CCC(=O)N(CC(N)=O)C3)CC2)n1,0.845
6,O=C(NCC1CC1)C1CN(C(=O)Nc2ccccc2)CC12CCOCC2 (stereo unspecified),-82.6
7,Cn1ccnc1-c1nc2cc(S(=O)(=O)N3CCCC3)ccc2n1C,5.05
8,CN1C(=O)[C@@H]2CC[C@H]1CN(C(=O)Nc1cccc3ccccc13)C2,-2.69
9,CNC(=O)N1CCN(C(=O)N(C)C)CC2(CC(=O)N(C)C2)C1 (stereo unspecified),4.9
10,CC1CN(c2ccc(CNC(=O)NCCO)cn2)CCO1 (stereo unspecified),6.15
11,COc1cccc(-c2cc(C3=NC(=CN4CCN(C)CC4)NO3)[nH]n2)c1,-7.54
12,CC(CNC(=O)c1cc(Cn2cnc3ccccc32)[nH]n1)N1CCCC1 (stereo unspecified),-4.62
13,COc1c(CNCCNC(=O)c2ccccc2F)c(C)nn1C,-0.644
14,COc1ccc(-c2ccnc3nc(N4CCCCC4)[nH]c(=O)c23)cc1,5.31
15,Cn1cc(CN2CCC(F)(F)C3(CCN(c4ccccn4)C3)C2)cn1 (stereo unspecified),-0.434
16,Cc1nn(C(C)C)c(C)c1S(=O)(=O)Nc1cccc(F)c1,-0.335
17,c1ccc(-c2nnc(CN3CCOC(Cn4cccn4)C3)o2)cc1 (stereo unspecified),-2.48
18,NCCO[C@H]1C[C@@H](O)C12CCN(C1Cc3ccccc3C1)CC2,20.7
19,Cc1cc(CN(C)Cc2ncc(-c3cccs3)o2)no1,11
20,COCCN(C)C[C@H]1C[C@H](CO)CN(C(=O)c2ccn(C)c(=O)c2)C1,-2.75
21,CCCS(=O)(=O)N1CCOCC2(CCN(c3ccccn3)C2)C1 (stereo unspecified),2.42
22,Cn1ccc2c(-c3ccc(NC4CC4)nn3)ccnc21,10.4
23,COCC1CN(Cc2cc(C)on2)Cc2cn(CC3CC3)nc21 (stereo unspecified),8.91

row,Compound,cytotoxicity at 10 µM [%]
1,Cc1n[nH]c(C2CN(C(=O)c3cc4c(s3)CCC4)CCO2)n1 (stereo unspecified),-5.65
2,CCNC(=O)N1CCC(Cc2cccc(C(N)=O)c2)C1 (stereo unspecified),2.92
3,Cc1ccc(CNC(CN2CCN(C)CC2)c2ccccc2)cc1C (stereo unspecified),-7.49
4,Cc1ccc(O)c(CN(Cc2ccccc2)Cc2nccs2)n1,0.31
5,O=C(c1ccccn1)N1CCC(Oc2cccnc2)CC1,-3.59
6,CC(C)(C)c1ncc(S(C)(=O)=O)c(C2CCCNC2)n1 (stereo unspecified),-12.7
7,COCCN(Cc1ccoc1)C(=O)c1ccccc1OC,6.28
8,Cc1nc(C2CCNCC2)cc(N2CCOc3ccccc3C2)n1,-2.3
9,Cc1ccoc1C1=NNC(=CN2CCCC(Cn3cncn3)C2)O1 (stereo unspecified),-2.07
10,CCc1nnsc1C(=O)NCCc1nnc2n1CCC2,3.16
11,Cc1nnc(CN2CCCC2c2ccsc2)o1 (stereo unspecified),3.22
12,CCN1CCC(CNC(=O)c2cc(Cl)c[nH]2)CC1,-9.4
13,CSC(C)C(=O)NS(=O)(=O)CCc1ccccc1 (stereo unspecified),2.88
14,Cc1cccc(CN2C(=O)CCC23CCN(C(=O)N2CCCC2)CC3)n1,4.56
15,Cc1ccc(C)c(OC2CCN(C(=O)CNc3ccccc3Cl)CC2)c1,40.2
16,CCn1cc(CN2CCCN(C(=O)CCc3cccs3)CC2)cn1,-6.99
17,Cc1cc(C)n(CC(C)NCc2nc(-c3cccnc3)no2)n1 (stereo unspecified),0.107
18,CS(=O)(=O)N1CCC(Oc2ccc(C(=O)NCC3CCC3)cc2Cl)CC1,12
19,CCCN(CCC)C(=O)Cn1c(SC)nc2ccsc2c1=O,3.88
20,CCS(=O)(=O)CCN1CCCC1c1noc(C2CC2)n1 (stereo unspecified),-6.33
21,COCCN1CC[C@@H]2O[C@H](COCc3csc(C)n3)CC[C@@H]21,-76.7
22,Cc1nc2ccccc2n1CCNCc1cccc(C#N)c1,-0.591
23,Cc1ccc2c(c1C)OCC2NCc1cccc(C#N)c1 (stereo unspecified),9.91

row,Compound,cytotoxicity at 10 µM [%]
1,c1cnnc(N2CCCC(NCc3nc(C4CC4)no3)C2)c1 (stereo unspecified),-14.6
2,Cc1nnc(N2CC[C@H]3O[C@H](C(=O)NCc4ccccn4)CC[C@H]32)s1,-66.4
3,CN(C)[C@@H]1CCN(S(=O)(=O)C2CC2)[C@H]1Cc1ccccc1,-7.46
4,COc1cc(Oc2ccc(C(N)=O)cn2)ccc1CN1CCCC1,-0.398
5,CS(=O)(=O)NCC1CCCCN1C(=O)c1csc(-c2ccsc2)n1 (stereo unspecified),-5.89
6,c1cn2c(n1)CN(C1CCOCC1)CC(CN1CCCC1)C2 (stereo unspecified),-0.123
7,CCC(=O)NC(c1ccc(C)cc1)c1cccc(S(C)(=O)=O)c1 (stereo unspecified),-7.62
8,N#Cc1ccccc1C(=O)Nc1cccc(CN2CCC(CO)CC2)c1,-140
9,Cn1ccc(C(=O)NC2CCC23CCN(C(=O)c2ccncc2)CC3)c1 (stereo unspecified),-9.84
10,Cn1cccc1C(=O)N1CC[C@@H]2[C@@H]1CC(=O)N2CC1CCOCC1,-2.82
11,CCSc1cc(C(=O)NCc2ccccc2O)ccn1,-3.81
12,CNC(=O)c1sccc1S(=O)(=O)NC,8.52
13,CN(Cc1cnn(C)c1)CC(O)c1ccc2c(c1)OCCCO2 (stereo unspecified),2.85
14,O=C1NC(C(=O)NCc2cccnc2Oc2ccc(F)cc2F)CO1 (stereo unspecified),-1.32
15,Cc1ccc(OCC(C)NC(=O)CN(C)c2ccc(C#N)cn2)cc1 (stereo unspecified),-6.05
16,CCn1ncc(CN(C)C(=O)c2cc(C(F)(F)F)n(C)n2)c1C,3.87
17,COc1ccc(Oc2cc(CN)ccn2)cc1,3.98
18,O=C(NCc1ccco1)[C@@]12CCO[C@@H]1CCN(C1CCC1)C2,12.3
19,CCOCCSc1nnc(Cc2ccccc2F)o1,8.45
